Assay results: PubChem BioAssay AID652286 (Sanford-Burnham Center for Chemical Genomics, 2013)
“And” between values parts separate entries of the source, which are not always exact repeats. Equal entries are not always repeated. The source made the active and inactive calls.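 How the source made its calls: active means compounds halving thioesterase enzyme activity at 20 µM or lower; inactive means the rest.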

Target: Fatty acid synthase (Homo sapiens) (UniProt P49327)
Experiment: inhibition of FAS-TE enzyme activity – biochemical, kinetic fluorescence, OMFH substrate, round 2, powder samples, SAR follow-up (AID 652286)
Settings: recombinant FAS-TE, OMFH fluorogenic substrate
Summary of the method: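 Test system: FAS thioesterase domain enzyme | Medium: Tris-HCl pH 7.5 buffer with NaCl, sarcosine, TCEP, Brij35 | Also added: OMFH fluorogenic substrate (2x stock 60 µM) | Dosing: Dose-response series, 5.5% DMSO final in well | Times: 10-min read interval, room temperature | Signal: Fluorescence at 480/540 nm, kinetic mode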

Chain of Fatty acid synthase (Homo sapiens) (P49327 whole entry, looked up): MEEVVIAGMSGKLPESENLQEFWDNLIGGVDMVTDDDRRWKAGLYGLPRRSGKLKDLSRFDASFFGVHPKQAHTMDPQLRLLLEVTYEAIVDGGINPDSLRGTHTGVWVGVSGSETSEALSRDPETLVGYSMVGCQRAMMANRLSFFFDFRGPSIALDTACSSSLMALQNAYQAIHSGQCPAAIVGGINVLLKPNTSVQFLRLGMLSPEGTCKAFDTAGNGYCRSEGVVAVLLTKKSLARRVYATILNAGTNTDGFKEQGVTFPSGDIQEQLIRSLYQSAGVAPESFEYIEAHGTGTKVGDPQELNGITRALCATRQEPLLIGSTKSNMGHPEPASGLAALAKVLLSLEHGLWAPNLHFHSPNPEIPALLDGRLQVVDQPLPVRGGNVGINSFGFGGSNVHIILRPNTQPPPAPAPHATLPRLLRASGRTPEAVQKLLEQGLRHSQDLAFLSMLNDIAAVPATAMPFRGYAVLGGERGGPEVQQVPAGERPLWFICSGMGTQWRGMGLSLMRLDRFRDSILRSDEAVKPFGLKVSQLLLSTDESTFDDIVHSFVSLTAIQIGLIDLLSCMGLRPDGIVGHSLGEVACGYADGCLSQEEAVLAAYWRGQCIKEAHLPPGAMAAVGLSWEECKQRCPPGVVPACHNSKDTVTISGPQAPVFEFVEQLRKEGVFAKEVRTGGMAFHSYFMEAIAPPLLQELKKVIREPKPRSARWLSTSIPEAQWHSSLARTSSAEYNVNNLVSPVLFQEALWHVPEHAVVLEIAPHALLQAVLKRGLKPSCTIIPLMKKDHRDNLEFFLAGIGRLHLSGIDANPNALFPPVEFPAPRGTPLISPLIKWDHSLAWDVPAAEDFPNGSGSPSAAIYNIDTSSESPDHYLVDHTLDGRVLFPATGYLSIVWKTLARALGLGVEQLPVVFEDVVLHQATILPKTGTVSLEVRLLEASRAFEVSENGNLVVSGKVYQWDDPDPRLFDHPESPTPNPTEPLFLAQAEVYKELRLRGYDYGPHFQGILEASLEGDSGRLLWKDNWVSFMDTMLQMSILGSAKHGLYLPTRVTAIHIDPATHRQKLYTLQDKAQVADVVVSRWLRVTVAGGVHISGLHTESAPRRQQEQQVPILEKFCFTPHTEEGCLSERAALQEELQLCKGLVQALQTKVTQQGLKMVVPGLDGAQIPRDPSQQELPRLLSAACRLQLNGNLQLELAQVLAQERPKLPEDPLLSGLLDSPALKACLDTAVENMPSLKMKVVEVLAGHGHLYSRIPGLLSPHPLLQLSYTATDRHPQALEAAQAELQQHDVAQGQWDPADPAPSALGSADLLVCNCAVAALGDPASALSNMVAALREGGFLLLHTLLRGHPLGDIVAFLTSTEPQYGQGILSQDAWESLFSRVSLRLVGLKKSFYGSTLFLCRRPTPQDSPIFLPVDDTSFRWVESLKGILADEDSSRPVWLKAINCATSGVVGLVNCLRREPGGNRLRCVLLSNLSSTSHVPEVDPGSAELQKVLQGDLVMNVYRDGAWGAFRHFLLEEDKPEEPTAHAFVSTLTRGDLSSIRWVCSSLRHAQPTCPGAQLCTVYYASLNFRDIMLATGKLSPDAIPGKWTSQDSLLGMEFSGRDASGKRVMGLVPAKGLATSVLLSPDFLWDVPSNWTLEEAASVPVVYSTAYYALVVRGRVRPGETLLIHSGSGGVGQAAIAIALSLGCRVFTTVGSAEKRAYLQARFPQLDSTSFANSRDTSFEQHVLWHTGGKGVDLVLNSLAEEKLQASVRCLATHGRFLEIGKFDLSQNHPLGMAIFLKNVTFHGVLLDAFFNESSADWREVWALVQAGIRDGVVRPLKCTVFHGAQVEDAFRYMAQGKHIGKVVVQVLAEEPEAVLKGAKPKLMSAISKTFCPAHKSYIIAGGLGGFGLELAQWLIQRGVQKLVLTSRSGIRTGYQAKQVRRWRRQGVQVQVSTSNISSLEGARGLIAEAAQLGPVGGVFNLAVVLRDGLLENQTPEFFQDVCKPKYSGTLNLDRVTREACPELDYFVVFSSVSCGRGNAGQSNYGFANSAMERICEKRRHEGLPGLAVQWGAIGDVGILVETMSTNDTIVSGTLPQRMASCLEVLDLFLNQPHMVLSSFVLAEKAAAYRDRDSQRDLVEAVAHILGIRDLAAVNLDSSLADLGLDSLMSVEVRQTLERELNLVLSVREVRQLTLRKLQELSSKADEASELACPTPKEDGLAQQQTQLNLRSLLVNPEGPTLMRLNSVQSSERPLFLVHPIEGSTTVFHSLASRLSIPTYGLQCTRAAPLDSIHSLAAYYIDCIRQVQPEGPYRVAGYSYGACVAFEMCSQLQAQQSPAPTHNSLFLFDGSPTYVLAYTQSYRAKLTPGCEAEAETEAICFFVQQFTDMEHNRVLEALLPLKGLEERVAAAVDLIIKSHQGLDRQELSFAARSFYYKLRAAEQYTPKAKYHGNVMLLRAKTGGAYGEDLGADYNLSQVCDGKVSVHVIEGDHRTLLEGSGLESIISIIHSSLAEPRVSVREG

Row | SMILES | IC50
1 | CCC(C)C(=O)Nc1nc(-c2ccc(S(=O)(=O)N(CC)CC)cc2)cs1 (stereo not drawn) | 1060 nM and 152 nM
2 | Cn1c(SCC(=O)Nc2ncc(C(F)(F)F)cc2Cl)nnc1-c1ccc(Cl)cc1 | 682 nM
3 | CCC(C)C(=O)Nc1nc(-c2ccc(S(=O)(=O)N3CCCCC3C)cc2)cs1 (stereo not drawn) | 278 nM
4 | CCCCC(=O)Nc1nc(-c2ccc(S(=O)(=O)N3CCOCC3)cc2)cs1 | 201 nM
5 | CCCCCCCCCCC[C@H](C[C@@H]1OC(=O)[C@H]1CCCCCC)OC(=O)[C@@H](NC=O)C(C)C | 122 nM
6 | CCCCCC(=O)Nc1nc(-c2ccc(S(=O)(=O)N(CC)CC)cc2)cs1 | 190 nM
7 | CCCCCCC(=O)Nc1nc(-c2ccc(S(=O)(=O)N3CCCCC3C)cc2)cs1 (stereo not drawn) | 4430 nM
8 | CCCCCCC(=O)Nc1nc(-c2ccc(S(=O)(=O)N3CCCC3)cc2)cs1 | 874 nM
9 | CCCCCCC(=O)Nc1nc(-c2ccc(S(=O)(=O)N(CC)CC)cc2)cs1 | 1400 nM
10 | CCC(CC)C(=O)Nc1nc(-c2ccc(S(=O)(=O)N(CC)CC)cc2)cs1 | 343 nM
11 | CCCCCC(=O)Nc1nc(-c2ccc(S(=O)(=O)N3CCCCC3C)cc2)cs1 (stereo not drawn) | 552 nM
12 | CCCCCC(=O)Nc1nc(-c2ccc(S(=O)(=O)N3CCCC3)cc2)cs1 | 137 nM
13 | CCCCC(=O)Nc1nc(-c2ccc(S(=O)(=O)N3CCCCC3C)cc2)cs1 (stereo not drawn) | 358 nM
14 | CN(Cc1ccc(C(C)(C)C)cc1)C(=O)Cc1ccc(S(=O)(=O)N2CCOCC2)s1 | 365 nM
15 | CC(C)CC(=O)Nc1nc(-c2ccc(S(=O)(=O)N3CCCC3)cc2)cs1 | 1640 nM

Next, values leading:

Row | IC50 | SMILES
16 | 1820 nM | CCC(CC)C(=O)Nc1nc(-c2ccc(S(=O)(=O)N3CCC(C)CC3)cc2)cs1
17 | 489 nM | CC1CCN(S(=O)(=O)c2ccc(-c3csc(NC(=O)C(C)C)n3)cc2)CC1
18 | 405 nM | CCC(C)C(=O)Nc1nc(-c2ccc(S(=O)(=O)N3CCC(C)CC3)cc2)cs1 (stereo not drawn)
19 | 141 nM | CCC(C)C(=O)Nc1nc(-c2ccc(S(=O)(=O)N3CCCC3)cc2)cs1 (stereo not drawn)
20 | 5850 nM | CCCCCCC(=O)Nc1nc(-c2ccc(S(=O)(=O)N3CCC(C)CC3)cc2)cs1
21 | 762 nM | CCCCCC(=O)Nc1nc(-c2ccc(S(=O)(=O)N3CCC(C)CC3)cc2)cs1
22 | 254 nM | CCC(CC)C(=O)Nc1nc(-c2ccc(S(=O)(=O)N3CCCC3)cc2)cs1
23 | inactive | CC(C)CC(=O)Nc1nc(-c2ccc(S(=O)(=O)N3CCC(C)CC3)cc2)cs1
